Laboratory results published in ChEMBL document CHEMBL3272012, “5-(Tetradecyloxy)-2-furancarboxylic acid and related hypolipidemic fatty acid-like alkyloxyarylcarboxylic acids” (J Med Chem, 1977).

Assays:
Rattus norvegicus [1] = assay: Hypolipidemic activity in Wistar rat assessed as reduction in plasma triglyceride level at 489 umol/kg/day administered through diet for 10 days; assay type: functional; conditions: 240 h
Rattus norvegicus [2] = assay: Increase in cholesterol level in Wistar rat liver at 489 umol/kg/day administered through diet for 10 days; assay type: ADME, organism-based; conditions: in vivo, po, 240 h
Rattus norvegicus [3] = assay: Increase in liver weight in Wistar rat at 489 umol/kg/day administered through diet for 10 days; assay type: ADME, organism-based; conditions: in vivo, po, 240 h
Rattus norvegicus [4] = assay: Hypolipidemic activity in Wistar rat assessed as reduction in plasma cholesterol level at 489 umol/kg/day administered through diet for 10 days; assay type: functional; conditions: 240 h
Method in brief: (§1)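 Young male Wistar rats, 170-190 g initial weight, groups of six, given compound mixed thoroughly into Purina Lab Chow ad libitum for 4 or 10 days as stated. Daily dose calculated from food consumption and body weight. Bled by cardiac puncture at end of treatment; plasma cholesterol measured by automated procedure. Expressed as percent reduction versus simultaneous untreated control group; Student's t test.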

Rattus norvegicus [5] = assay: Increase in cholesterol level in Wistar rat liver at 571 umol/kg/day administered through diet for 10 days; assay type: ADME, organism-based; conditions: in vivo, po, 240 h
Rattus norvegicus [6] = assay: Increase in liver weight in Wistar rat at 571 umol/kg/day administered through diet for 10 days; assay type: ADME, organism-based; conditions: in vivo, po, 240 h
Rattus norvegicus [7] = assay: Hypolipidemic activity in Wistar rat assessed as reduction in plasma triglyceride level at 571 umol/kg/day administered through diet for 10 days; assay type: functional; conditions: 240 h
Rattus norvegicus [8] = assay: Hypolipidemic activity in Wistar rat assessed as reduction in plasma cholesterol level at 571 umol/kg/day administered through diet for 10 days; assay type: functional; conditions: 240 h
Method in brief: (§2)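 Young male Wistar rats (initial weight 170-190 g), groups of six, fed compound mixed into Purina Lab Chow ad libitum for 4 or 10 days; daily dose calculated from food consumption and body weight. Bled by cardiac puncture; plasma cholesterol and triglycerides by automated procedures; percent reduction versus simultaneous untreated controls, Student's t test.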

Rattus norvegicus [9] = assay: Hypolipidemic activity in Wistar rat assessed as reduction in plasma cholesterol level at 558 umol/kg/day administered through diet for 10 days; assay type: functional; conditions: 240 h; method in brief: as §2
Rattus norvegicus [10] = assay: Increase in cholesterol level in Wistar rat liver at 179 umol/kg/day administered through diet for 10 days; assay type: ADME, organism-based; conditions: in vivo, po, 240 h
Method in brief: (§3)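 Male Wistar rats (170-190 g), six per group, given compound by admixture to lab chow ad libitum for 4 or 10 days, dose derived from food intake. Liver cholesterol determined by automated procedure, expressed as mg/g wet tissue, compared with an untreated control group by Student's t test.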

Rattus norvegicus [11] = assay: Increase in liver weight in Wistar rat at 1498 umol/kg/day administered through diet for 10 days; assay type: ADME, organism-based; conditions: in vivo, po, 240 h
Rattus norvegicus [12] = assay: Hypolipidemic activity in Wistar rat assessed as reduction in plasma triglyceride level at 1498 umol/kg/day administered through diet for 10 days; assay type: functional; conditions: 240 h
Method in brief: (§4)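 Young male Wistar rats, 170-190 g initial weight, six per group, fed drug mixed thoroughly into Purina Lab Chow ad libitum for the stated days; daily dose calculated from food consumption and body weight. Bled by cardiac puncture at end; plasma cholesterol and triglycerides by automated procedures, expressed as percent reduction versus simultaneous untreated controls; Student's t test.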

Rattus norvegicus [13] = assay: Hypolipidemic activity in Wistar rat assessed as reduction in plasma triglyceride level at 179 umol/kg/day administered through diet for 10 days; assay type: functional; conditions: 240 h; method in brief: as §2
Rattus norvegicus [14] = assay: Hypolipidemic activity in Wistar rat assessed as reduction in plasma cholesterol level at 179 umol/kg/day administered through diet for 10 days; assay type: functional; conditions: 240 h
Method in brief: (§5)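 Young male Wistar rats, 170-190 g at start, in groups of six, given compound mixed into Purina Lab Chow ad libitum for 4 or 10 days as stated. Daily dose was calculated from food consumption and body weight. Plasma was taken by cardiac puncture at the end and cholesterol measured by automated procedure. Results are % reduction versus a concurrent untreated control group, with Student's t test.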

Rattus norvegicus [15] = assay: Increase in cholesterol level in Wistar rat liver at 558 umol/kg/day administered through diet for 10 days; assay type: ADME, organism-based; conditions: in vivo, po, 240 h; method in brief: as §3
Rattus norvegicus [16] = assay: Increase in cholesterol level in Wistar rat liver at 1498 umol/kg/day administered through diet for 10 days; assay type: ADME, organism-based; conditions: in vivo, po, 240 h
Rattus norvegicus [17] = assay: Hypolipidemic activity in Wistar rat assessed as reduction in plasma cholesterol level at 1498 umol/kg/day administered through diet for 10 days; assay type: functional; conditions: 240 h; method in brief: as §5
Rattus norvegicus [18] = assay: Hypolipidemic activity in Wistar rat assessed as reduction in plasma triglyceride level at 558 umol/kg/day administered through diet for 10 days; assay type: functional; conditions: 240 h; method in brief: as §2
Rattus norvegicus [19] = assay: Increase in liver weight in Wistar rat at 558 umol/kg/day administered through diet for 10 days; assay type: ADME, organism-based; conditions: in vivo, po, 240 h
Method in brief: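 Male Wistar rats (170-190 g initial), groups of six, dosed via diet ad libitum for 4 or 10 days, daily dose from food consumption. Liver wet weight measured, expressed as g/100 g final body weight, compared with untreated controls run simultaneously.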

Rattus norvegicus [20] = assay: Increase in liver weight in Wistar rat at 275 umol/kg/day administered through diet for 10 days; assay type: ADME, organism-based; conditions: in vivo, po, 240 h
Rattus norvegicus [21] = assay: Hypolipidemic activity in Wistar rat assessed as reduction in plasma triglyceride level at 275 umol/kg/day administered through diet for 10 days; assay type: functional; conditions: 240 h; method in brief: as §4
Rattus norvegicus [22] = assay: Increase in liver weight in Wistar rat at 407 umol/kg/day administered through diet for 4 days; assay type: ADME, organism-based; conditions: in vivo, po, 96 h
Rattus norvegicus [23] = assay: Increase in liver weight in Wistar rat at 149 umol/kg/day administered through diet for 10 days; assay type: ADME, organism-based; conditions: in vivo, po, 240 h
Rattus norvegicus [24] = assay: Hypolipidemic activity in Wistar rat assessed as reduction in plasma cholesterol level at 511 umol/kg/day administered through diet for 10 days; assay type: functional; conditions: 240 h; method in brief: as §1
Rattus norvegicus [25] = assay: Hypolipidemic activity in Wistar rat assessed as reduction in plasma triglyceride level at 407 umol/kg/day administered through diet for 4 days; assay type: functional; conditions: 96 h
Rattus norvegicus [26] = assay: Hypolipidemic activity in Wistar rat assessed as reduction in plasma cholesterol level at 275 umol/kg/day administered through diet for 10 days; assay type: functional; conditions: 240 h; method in brief: as §5
Rattus norvegicus [27] = assay: Increase in cholesterol level in Wistar rat liver at 407 umol/kg/day administered through diet for 4 days; assay type: ADME, organism-based; conditions: in vivo, po, 96 h
Rattus norvegicus [28] = assay: Increase in liver weight in Wistar rat at 511 umol/kg/day administered through diet for 10 days; assay type: ADME, organism-based; conditions: in vivo, po, 240 h
Rattus norvegicus [29] = assay: Hypolipidemic activity in Wistar rat assessed as reduction in plasma cholesterol level at 149 umol/kg/day administered through diet for 10 days; assay type: functional; conditions: 240 h; method in brief: as §5
Rattus norvegicus [30] = assay: Increase in cholesterol level in Wistar rat liver at 275 umol/kg/day administered through diet for 10 days; assay type: ADME, organism-based; conditions: in vivo, po, 240 h
Rattus norvegicus [31] = assay: Hypolipidemic activity in Wistar rat assessed as reduction in plasma triglyceride level at 511 umol/kg/day administered through diet for 10 days; assay type: functional; conditions: 240 h
Rattus norvegicus [32] = assay: Hypolipidemic activity in Wistar rat assessed as reduction in plasma triglyceride level at 149 umol/kg/day administered through diet for 10 days; assay type: functional; conditions: 240 h, read-out: INH; method in brief: as §4
Rattus norvegicus [33] = assay: Increase in cholesterol level in Wistar rat liver at 511 umol/kg/day administered through diet for 10 days; assay type: ADME, organism-based; conditions: in vivo, po, 240 h
Rattus norvegicus [34] = assay: Increase in cholesterol level in Wistar rat liver at 149 umol/kg/day administered through diet for 10 days; assay type: ADME, organism-based; conditions: in vivo, po, 240 h
Rattus norvegicus [35] = assay: Hypolipidemic activity in Wistar rat assessed as reduction in plasma cholesterol level at 407 umol/kg/day administered through diet for 4 days; assay type: functional; conditions: 96 h; method in brief: as §5
Rattus norvegicus [36] = assay: Hypolipidemic activity in Wistar rat assessed as reduction in plasma cholesterol level at 496 umol/kg/day administered through diet for 4 days; assay type: functional; conditions: 96 h; method in brief: as §1
Rattus norvegicus [37] = assay: Increase in cholesterol level in Wistar rat liver at 460 umol/kg/day administered through diet for 10 days; assay type: ADME, organism-based; conditions: in vivo, po, 240 h
Rattus norvegicus [38] = assay: Hypolipidemic activity in Wistar rat assessed as reduction in plasma cholesterol level at 460 umol/kg/day administered through diet for 10 days; assay type: functional; conditions: 240 h; method in brief: as §1
Rattus norvegicus [39] = assay: Increase in liver weight in Wistar rat at 496 umol/kg/day administered through diet for 4 days; assay type: ADME, organism-based; conditions: in vivo, po, 96 h
Rattus norvegicus [40] = assay: Hypolipidemic activity in Wistar rat assessed as reduction in plasma triglyceride level at 496 umol/kg/day administered through diet for 4 days; assay type: functional; conditions: 96 h
Rattus norvegicus [41] = assay: Hypolipidemic activity in Wistar rat assessed as reduction in plasma triglyceride level at 460 umol/kg/day administered through diet for 10 days; assay type: functional; conditions: 240 h
Rattus norvegicus [42] = assay: Increase in cholesterol level in Wistar rat liver at 496 umol/kg/day administered through diet for 4 days; assay type: ADME, organism-based; conditions: in vivo, po, 96 h
Rattus norvegicus [43] = assay: Increase in liver weight in Wistar rat at 460 umol/kg/day administered through diet for 10 days; assay type: ADME, organism-based; conditions: in vivo, po, 240 h

CCCCCCCCCCOc1ccc(C(=O)OC)cc1
inhibition in vivo at 489 µmol/kg (Rattus norvegicus [1]): 94%
Activity (Rattus norvegicus [2]): 43%
Activity (Rattus norvegicus [3]): 19%
inhibition in vivo at 489 µmol/kg (Rattus norvegicus [4]): 36%

CCCCCCCCCCCCCc1ccc(C(=O)O)cc1
Activity (Rattus norvegicus [5]): 61%
Activity (Rattus norvegicus [6]): 25%
inhibition in vivo at 571 µmol/kg (Rattus norvegicus [7]): 77%
inhibition in vivo at 571 µmol/kg (Rattus norvegicus [8]): 54%

CCCCCCCCCCCCc1ccc(C(=O)O)cc1
inhibition in vivo at 558 µmol/kg (Rattus norvegicus [9]): 48%
Activity (Rattus norvegicus [10]): 79%
Activity (Rattus norvegicus [11]): 38%
inhibition in vivo at 1498 µmol/kg (Rattus norvegicus [12]): 74%
inhibition in vivo at 179 µmol/kg (Rattus norvegicus [13]): 62%
inhibition in vivo at 179 µmol/kg (Rattus norvegicus [14]): 34%
Activity (Rattus norvegicus [15]): 215%
Activity (Rattus norvegicus [16]): 323%
inhibition in vivo at 1498 µmol/kg (Rattus norvegicus [17]): 55%
inhibition in vivo at 558 µmol/kg (Rattus norvegicus [18]): 78%
Activity (Rattus norvegicus [19]): 29%

CCCCCCCCCCCCCCOc1ccc(C(=O)O)cc1
Activity (Rattus norvegicus [20]): 20%
inhibition in vivo at 275 µmol/kg (Rattus norvegicus [21]): 46%
Activity (Rattus norvegicus [22]): 14%
Activity (Rattus norvegicus [23]): 7%
inhibition in vivo at 511 µmol/kg (Rattus norvegicus [24]): 24%
inhibition in vivo at 407 µmol/kg (Rattus norvegicus [25]): 39%
inhibition in vivo at 275 µmol/kg (Rattus norvegicus [26]): 33%
Activity (Rattus norvegicus [27]): 1%
Activity (Rattus norvegicus [28]): 19%
inhibition in vivo at 149 µmol/kg (Rattus norvegicus [29]): 16%
Activity (Rattus norvegicus [30]): 4%
inhibition in vivo at 511 µmol/kg (Rattus norvegicus [31]): 36%
inhibition in vivo at 149 µmol/kg (Rattus norvegicus [32]): 49%
Activity (Rattus norvegicus [33]): 2%
Activity (Rattus norvegicus [34]): 7%
inhibition in vivo at 407 µmol/kg (Rattus norvegicus [35]): 31%

CCCCCCCCCCCCCOc1ccc(C(=O)OC)cc1
inhibition in vivo at 496 µmol/kg (Rattus norvegicus [36]): 27%
Activity (Rattus norvegicus [37]): 6%
inhibition in vivo at 460 µmol/kg (Rattus norvegicus [38]): 25%
Activity (Rattus norvegicus [39]): 20%
inhibition in vivo at 496 µmol/kg (Rattus norvegicus [40]): 31%
inhibition in vivo at 460 µmol/kg (Rattus norvegicus [41]): 70%
Activity (Rattus norvegicus [42]): 9%
Activity (Rattus norvegicus [43]): 20%
